Results on 14 compounds are retold here after ChEMBL document CHEMBL1129238, “Structure--activity relationships of 1-(2-Deoxy-2-fluoro-beta-L-arabinofuranosyl)pyrimidine nucleosides as anti-hepatitis B virus agents” (J Med Chem, 1996).

Experiment [1] is filed under the species Homo sapiens. Description: Anti hepatitis-B virus activity was evaluated in 2.2.15 cells. In kind it is functional, cell-based. To be noted: HepG2 2.2.15. In outline:
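HBV-producing 2.2.15 cells; EC50 reported; compounds examined at concentrations up to 10 μM.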

For experiment [2], the species on record is Homo sapiens. Description: The growth inhibition activity for the compound was evaluated in 2.2.15 cells. Format: functional, cell-based. As to conditions: HepG2 2.2.15. In outline: (§1)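 Cytotoxicity (growth inhibition, IC50) measured in 2.2.15 cells and in CEM cells, with compounds tested at concentrations up to 200 μM.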
Another experiment deals with CCRF-CEM. As to the kind of experiment: The growth inhibition activity for the compound was evaluated in CEM cells. Format: functional, cell-based. To be noted: Homo sapiens. In outline: as §1
For experiment [3], the species on record is Homo sapiens. Description: Selectivity index was determined from the ratio of IC50 to the EC50 values evaluated in 2.2.15 cells. Format: functional, HepG2 2.2.15. In outline:
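Selectivity computed as the ratio of the growth-inhibition IC50 to the anti-HBV EC50, both from 2.2.15 cells. Compounds were tested up to 200 μM for toxicity and up to 10 μM for antiviral activity.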

Usually EC50 stands for the midpoint of the concentration-response curve. By IC50 is commonly meant the concentration that gives 50% inhibition. The low end stands for greater potency, the high end for weaker potency.

In the experiment listed under Homo sapiens [1], `O=c1[nH]c(=O)n([C@@H]2O[C@H](CO)[C@@H](O)[C@@H]2F)cc1C(F)(F)F` came in with an EC50 greater than 10 µM. Moreover, in the experiment listed under Homo sapiens [2], the IC50 is greater than 200 µM.

Compound `O=c1[nH]c(=O)n([C@@H]2O[C@H](CO)[C@@H](O)[C@H]2F)cc1I` returned an EC50 in the experiment filed under Homo sapiens [1] greater than 10 µM. The same compound registered an IC50 in the experiment listed under Homo sapiens [2] greater than 200 µM.

As for `CCc1cn([C@H]2O[C@@H](CO)[C@H](O)[C@@H]2F)c(=O)[nH]c1=O`, the EC50 in the experiment filed under Homo sapiens [1] was greater than 10 µM. Further, the IC50 in the experiment filed under Homo sapiens [2] was greater than 200 µM.

In the experiment listed under Homo sapiens [1], `O=c1[nH]c(=O)n([C@H]2O[C@@H](CO)[C@H](O)[C@@H]2F)cc1/C=C/Br` had an EC50 greater than 10 µM. Besides, the IC50 is greater than 200 µM in the experiment listed under Homo sapiens [2] and greater than 100 µM in the experiment with CCRF-CEM.

Compound `Nc1nc(=O)n([C@H]2O[C@@H](CO)[C@H](O)[C@H]2F)cc1F` came in with an EC50 in the experiment listed under Homo sapiens [1] greater than 10 µM. Moreover, the IC50 in the experiment listed under Homo sapiens [2] is greater than 200 µM.

Consider `C#Cc1cn([C@H]2O[C@@H](CO)[C@H](O)[C@H]2F)c(=O)[nH]c1=O`, for which, in the experiment filed under Homo sapiens [1], the half-maximal effective concentration (EC50) is greater than 10 µM. The compound further gave an IC50 in the experiment filed under Homo sapiens [2] greater than 200 µM.

For `Nc1nc(=O)n([C@H]2O[C@@H](CO)[C@H](O)[C@H]2F)cc1Cl`, in the experiment filed under Homo sapiens [1], the EC50 was greater than 10 µM. Also, the IC50 in the experiment filed under Homo sapiens [2] is greater than 200 µM.

`O=c1[nH]c(=O)n([C@H]2O[C@@H](CO)[C@H](O)[C@H]2F)cc1F` had an EC50 in the experiment filed under Homo sapiens [1] greater than 10 µM. Also, the IC50 in the experiment listed under Homo sapiens [2] is greater than 200 µM.

For `O=c1[nH]c(=O)n([C@H]2O[C@@H](CO)[C@H](O)[C@H]2F)cc1Cl`, the EC50 in the experiment filed under Homo sapiens [1] was greater than 10 µM. In the experiment listed under Homo sapiens [2], this compound returned an IC50 greater than 200 µM.

Consider `O=c1[nH]c(=O)n([C@H]2O[C@@H](CO)[C@H](O)[C@H]2F)cc1Br`, for which the EC50 in the experiment filed under Homo sapiens [1] is greater than 10 µM. In the experiment listed under Homo sapiens [2], this compound yielded an IC50 greater than 200 µM.

On to `Nc1nc(=O)n([C@H]2O[C@@H](CO)[C@H](O)[C@H]2F)cc1Br`, for which the EC50 in the experiment listed under Homo sapiens [1] is greater than 10 µM. The IC50 in the experiment filed under Homo sapiens [2] is greater than 200 µM.

In the experiment filed under Homo sapiens [1], `Nc1ccn([C@@H]2O[C@H](CO)[C@@H](O)[C@@H]2F)c(=O)n1` gave an EC50 of 1.4 µM. In addition, the results for the IC50 in the experiment filed under Homo sapiens [2] and with CCRF-CEM were greater than 200 µM and greater than 100 µM, respectively. Further, in the experiment listed under Homo sapiens [3], the Selectivity was greater than 140.

In turn, `Cc1cn([C@@H]2O[C@H](CO)[C@@H](O)[C@@H]2F)c(=O)[nH]c1=O` [5-METHYL-2'-FLUOROARAURACIL] had an EC50 in the experiment filed under Homo sapiens [1] of 0.1 µM. The IC50 in the experiment filed under Homo sapiens [2] and in the experiment with CCRF-CEM was greater than 200 µM each time. Besides, the Selectivity in the experiment filed under Homo sapiens [3] is greater than 2000.

With `Nc1nc(=O)n([C@@H]2O[C@H](CO)[C@@H](O)[C@@H]2F)cc1I` [FIACITABINE], it took 5 µM to reach a half-maximal effect in the experiment filed under Homo sapiens [1] (EC50). In the experiment filed under Homo sapiens [2], this compound showed an IC50 greater than 200 µM. The Selectivity in the experiment filed under Homo sapiens [3] is greater than 40.
